This note sets out measurements from ChEMBL document CHEMBL4052819 (2017).

In assay [1] the test system is Acinetobacter baumannii. Description: Antibacterial activity against Acinetobacter baumannii ATCC 19606 after 18 to 20 hrs by broth microdilution method. It is filed as functional. The following applies: ATCC 19606 = CIP 70.34 = JCM 6841.
Assay [2] concerns Escherichia coli. Description: Antibacterial activity against Escherichia coli ATCC 25922 after 18 to 20 hrs by broth microdilution method. It is filed as functional. The procedure, abridged: (§1)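 Broth microdilution in tryptic soy broth: 2-fold dilutions mixed 1:1 with ~1.5 × 10^5 CFU/mL inoculum, final 0.5–32 μg/mL; 37 °C, 18–20 h. MIC taken as lowest concentration giving no visible growth. At least three independent experiments, one replicate each.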

Assay [3] deals with Klebsiella pneumoniae. Description: Antibacterial activity against Klebsiella pneumoniae ATCC 13883 after 18 to 20 hrs by broth microdilution method. The format is functional.
The test system of assay [4] is Pseudomonas aeruginosa. As to the kind of experiment: Antibacterial activity against Pseudomonas aeruginosa ATCC 27853 after 18 to 20 hrs by broth microdilution method. The format is functional. The procedure, abridged: as §1
In assay [5] the test system is Enterococcus faecium. Description: Antibacterial activity against Enterococcus faecium ATCC 19434 after 18 to 20 hrs by broth microdilution method. The format is functional. The procedure, abridged:
as §1

Assay [6] concerns Staphylococcus aureus. As to the kind of experiment: Antibacterial activity against Staphylococcus aureus ATCC 29213 after 18 to 20 hrs by broth microdilution method. It is filed as functional. Put shortly:
as §1

The subject of assay [7] is Staphylococcus aureus. Description: Antibacterial activity against methicillin-resistant Staphylococcus aureus ATCC 43300 after 18 to 20 hrs by broth microdilution method. The format is functional. Put shortly:
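Broth microdilution in tryptic soy broth: 2-fold dilutions mixed 1:1 with ~1.5 × 10^5 CFU/mL bacterial suspension in TSB, final 0.5–32 μg/mL, 37 °C for 18–20 h. MIC = lowest concentration with no visible growth. At least three independent experiments, one replicate each.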

The test system of assay [8] is Pseudomonas aeruginosa. As to the kind of experiment: Bactericidal activity against Pseudomonas aeruginosa ATCC 27853. It is filed as functional. The following applies: read-out: MBC99.9. Put shortly: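 MBC from MIC plates at end point: 50 μL from each well with no visible growth plated on tryptic soy agar and counted. MBC taken as lowest concentration giving ≥99.9% fall in viable count relative to initial inoculum. Three independent experiments, one replicate each.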

In assay [9] the test system is Escherichia coli. As to the kind of experiment: Antibacterial activity against Escherichia coli ATCC 25922 after 18 to 20 hrs in presence of 95% serum by broth microdilution method. The format is functional. The procedure, abridged:
(§2)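 Same microdilution with human serum as medium: compound 2-fold diluted in 100% serum, mixed 1:1 with 90% serum holding ~1.5 × 10^5 CFU/mL, giving 95% serum and final 0.5–64 μg/mL. MIC read as no visible growth after incubation as for the broth test.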

The test system of assay [10] is Staphylococcus aureus. Description: Antibacterial activity against Staphylococcus aureus ATCC 29213 after 18 to 20 hrs in presence of 95% serum by broth microdilution method. The format is functional. The procedure, abridged: as §2
The test system of assay [11] is Escherichia coli. Description: Antibacterial activity against Escherichia coli ATCC 25922 in presence of 100% serum measured immediately post compound addition in serum by broth microdilution method. The format is functional. The procedure, abridged:
(§3)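 Serum stability: compound added to 100% human serum at final 64 μg/mL, held at 37 °C, sampled at 0, 6, 12 and 24 h. […] Residual activity compared with untreated control.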

Assay [12] concerns Escherichia coli. Description: Antibacterial activity against Escherichia coli ATCC 25922 in presence of 100% serum after 6 hrs by broth microdilution method. It is filed as functional. The following applies: ATCC 25922, 6 h. The procedure, abridged:
as §3

Assay [13] relates to Escherichia coli. As to the kind of experiment: Antibacterial activity against Escherichia coli ATCC 25922 in presence of 100% serum after 12 hrs by broth microdilution method. It is filed as functional. The following applies: ATCC 25922, 12 h. The procedure, abridged: as §3
Assay [14] has as its system Escherichia coli. Description: Antibacterial activity against Escherichia coli ATCC 25922 in presence of 100% serum after 24 hrs by broth microdilution method. The format is functional. The following applies: ATCC 25922, 24 h. Put shortly:
as §3

In assay [15] the test system is Acinetobacter baumannii. Description: Potentiation of rifampicin-mediated antibacterial activity against Acinetobacter baumannii ATCC 19606 assessed as rifampicin MIC at 2 ug/ml by checkerboard method (reference value: 16 ug/ml). The format is functional. The following applies: ATCC 19606 = CIP 70.34 = JCM 6841.
The subject of assay [16] is Acinetobacter baumannii. Description: Potentiation of rifampicin-mediated antibacterial activity against Acinetobacter baumannii ATCC 19606 assessed as decrease in rifampicin MIC at 4 ug/ml by checkerboard method relative to control. It is filed as functional, ATCC 19606 = CIP 70.34 = JCM 6841.
Assay [17] has as its system Klebsiella pneumoniae. As to the kind of experiment: Potentiation of rifampicin-mediated antibacterial activity against Klebsiella pneumoniae ATCC 13883 assessed as rifampicin MIC at 2 ug/ml by checkerboard method (reference value: 16 ug/ml). The format is functional.
Assay [18] has as its system Klebsiella pneumoniae. As to the kind of experiment: Potentiation of rifampicin-mediated antibacterial activity against Klebsiella pneumoniae ATCC 13883 assessed as decrease in rifampicin MIC at 2 ug/ml by checkerboard method relative to control. It is filed as functional.
In assay [19] the test system is Acinetobacter baumannii. As to the kind of experiment: Potentiation of ampicillin-mediated antibacterial activity against Acinetobacter baumannii ATCC 19606 assessed as decrease in ampicillin MIC at 4 ug/ml by checkerboard method relative to control. It is filed as functional, ATCC 19606 = CIP 70.34 = JCM 6841.
Assay [20] relates to Acinetobacter baumannii. Description: Potentiation of clarithromycin-mediated antibacterial activity against Acinetobacter baumannii ATCC 19606 assessed as decrease in clarithromycin MIC at 4 ug/ml by checkerboard method relative to control. It is filed as functional, ATCC 19606 = CIP 70.34 = JCM 6841.
In assay [21] the test system is Acinetobacter baumannii. Description: Potentiation of erythromycin-mediated antibacterial activity against Acinetobacter baumannii ATCC 19606 assessed as decrease in erythromycin MIC at 4 ug/ml by checkerboard method relative to control. It is filed as functional, ATCC 19606 = CIP 70.34 = JCM 6841.
Assay [22] deals with Acinetobacter baumannii. Description: Potentiation of vancomycin-mediated antibacterial activity against Acinetobacter baumannii ATCC 19606 assessed as decrease in vancomycin MIC at 4 ug/ml by checkerboard method relative to control. The format is functional, ATCC 19606 = CIP 70.34 = JCM 6841.
Assay [23] has as its system Klebsiella pneumoniae. As to the kind of experiment: Potentiation of ampicillin-mediated antibacterial activity against Klebsiella pneumoniae ATCC 13883 assessed as decrease in ampicillin MIC at 4 ug/ml by checkerboard method relative to control. It is filed as functional.
The subject of assay [24] is Klebsiella pneumoniae. As to the kind of experiment: Potentiation of clarithromycin-mediated antibacterial activity against Klebsiella pneumoniae ATCC 13883 assessed as decrease in clarithromycin MIC at 4 ug/ml by checkerboard method relative to control. The format is functional.
The test system of assay [25] is Klebsiella pneumoniae. As to the kind of experiment: Potentiation of erythromycin-mediated antibacterial activity against Klebsiella pneumoniae ATCC 13883 assessed as decrease in erythromycin MIC at 4 ug/ml by checkerboard method relative to control. It is filed as functional.
Assay [26] deals with Klebsiella pneumoniae. Description: Potentiation of vancomycin-mediated antibacterial activity against Klebsiella pneumoniae ATCC 13883 assessed as decrease in vancomycin MIC at 4 ug/ml by checkerboard method relative to control. The format is functional.
The subject of assay [27] is Pseudomonas aeruginosa. As to the kind of experiment: Bactericidal activity against Pseudomonas aeruginosa ATCC 27853 after 60 mins in presence of LPS. The format is functional. Put shortly: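 P. aeruginosa at ~10^6 CFU/mL in TSB with E. coli O111:B4 LPS (final 10, 25, 50 or 100 μg/mL), then compound at final 16 μg/mL. Incubated 37 °C, 200 rpm, 60 min; survivors counted on TSA. Three independent experiments, one replicate each.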

Assay [28] relates to Klebsiella pneumoniae. As to the kind of experiment: Potentiation of rifampicin-mediated antibacterial activity against Klebsiella pneumoniae ATCC 13883 assessed as decrease in rifampicin MIC at 1.56 to 12.5 ug/ml by broth dilution method relative to control. The format is functional.
The subject of assay [29] is Klebsiella pneumoniae. As to the kind of experiment: Potentiation of rifampicin-mediated antibacterial activity against Klebsiella pneumoniae ATCC 700603 assessed as decrease in rifampicin MIC at 1.56 to 12.5 ug/ml by broth dilution method relative to control. The format is functional.

Molecules are shown by their SMILES. Converted amounts (≈) assume the structure as drawn. The source made the active and inactive calls. The rule behind the calls is not given here. Non-standard residues stand in square brackets, D forms with d. Residues, ends and D or L forms follow the SMILES beside them. *: point of attachment. Octanoyl = CCCCCCCC(=O)*; Dab = NCC[C@H](N)C(=O)O Bounds are passed on as bounds.

As for `CCCCCCCC(=O)N[C@@H](CCN)C(=O)N[C@H](C(=O)N[C@@H](CCN)C(=O)N[C@H](Cc1ccccc1)C(=O)N[C@@H](CC(C)C)C(=O)N[C@@H](CCN)C(=O)N[C@@H](C(=O)N[C@@H](CC(C)C)C(=O)N[C@@H](CCN)C(N)=O)C(C)C)[C@@H](C)CC` (Octanoyl-[Dab]I[Dab][dF]L[Dab][dV]L[Dab]-NH2), the MIC was not below 32 µg/mL in [1]; 4 to 16 µg/mL (≈ 3.54 to 14.2 µM) in assay [2]; more than 32 µg/mL in assay [3]; 2 to 4 µg/mL (≈ 1.77 to 3.54 µM) in [4]; 32 µg/mL (≈ 28.3 µM) in [5]; more than 32 µg/mL in assay [6]. In addition, the minimal inhibitory concentration (MIC) in assay [7] is 32 µg/mL (≈ 28.3 µM); in assay [9], 2 to 4 µg/mL; in [10], 16 µg/mL; in [11] it was 1 to 2 µg/mL; in [12], 2 µg/mL; in assay [13], 1 to 2 µg/mL. The MIC is 2 µg/mL in [14], 0.0019 µg/mL in assay [15] and 0.0019 to 0.0039 µg/mL in [17]. The MBC in assay [8] is 16 µg/mL (≈ 14.2 µM). In addition, the “fold change (FC)” value in assay [16] is 8192; in [18] it was “>=8192”; in assay [19] it was 16 - 32; in assay [20] it was 4096 - 8192; in [21], 128 - 256; in assay [22], 64 - 128. Moreover, the “fold change (FC)” value in assay [23] came to 1; in [24], 2048; in assay [25] it was 512; in assay [26], 2. In addition, in assay [27], the outcome was inactive.

For `CC[C@H](C)[C@@H](NC(=O)[C@@H](NC(=O)[C@H](CCC(=O)O)NC(=O)[C@H](Cc1ccccc1)NC(=O)[C@@H](CCN)NC(=O)[C@H](CCN)NC(=O)[C@H](CO)NC(=O)[C@@H](Cc1c[nH]c2ccccc12)NC(=O)[C@@H](CO)NC(=O)CNC(=O)[C@@H](CCN)NC(=O)[C@H](N)C(C)C)C(C)C)C(=O)N[C@@H](C)C(=O)O`, the “fold change (FC)” value in assay [28] and in [29] was 256 - 512 in each case.
